Key:
D(1A) dopamine receptor = D(1A) dopamine receptor (Rattus norvegicus, UniProt P18901); experiment: Binding affinity at rat striatal Dopamine receptor D1 using [3H]- SCH-23390 radioligand
Dopamine receptor = Dopamine receptor (Bos taurus, UniProt Q95136+P20288); experiment: Agonistic activity against calf striatal Dopamine receptor using [3H]- ADTN radioligand; format: functional
Method in brief: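 Calf striatal membranes incubated with the dopamine agonist radioligand (±)-[3H]ADTN at 0.5 nM for 60 min at 25 °C.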

D(2) dopamine receptor = D(2) dopamine receptor (Rattus norvegicus, UniProt P61169); experiment: Binding affinity at rat striatal Dopamine receptor D2 using [3H]- piperone radioligand
Sequence of D(2) dopamine receptor (P61169 whole entry): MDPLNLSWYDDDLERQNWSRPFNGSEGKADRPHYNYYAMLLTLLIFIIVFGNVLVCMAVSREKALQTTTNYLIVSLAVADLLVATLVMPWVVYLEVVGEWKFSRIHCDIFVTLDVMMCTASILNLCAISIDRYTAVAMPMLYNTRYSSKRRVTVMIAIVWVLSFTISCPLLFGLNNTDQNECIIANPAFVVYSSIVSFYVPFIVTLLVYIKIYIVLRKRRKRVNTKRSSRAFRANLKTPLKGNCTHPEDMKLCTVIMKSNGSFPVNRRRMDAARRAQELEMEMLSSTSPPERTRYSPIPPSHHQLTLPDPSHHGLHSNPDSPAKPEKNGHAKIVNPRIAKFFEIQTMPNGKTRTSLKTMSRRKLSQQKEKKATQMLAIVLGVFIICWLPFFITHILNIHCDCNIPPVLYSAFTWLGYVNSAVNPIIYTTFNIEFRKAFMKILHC

[1] = target: Dopamine receptors; D1 & D2 (Rattus norvegicus) (UniProt P18901+P61169); experiment: Ratio of binding affinity of D2 to binding affinity of D1; format: protein assay

Sequence of D(1A) dopamine receptor (P18901 whole entry): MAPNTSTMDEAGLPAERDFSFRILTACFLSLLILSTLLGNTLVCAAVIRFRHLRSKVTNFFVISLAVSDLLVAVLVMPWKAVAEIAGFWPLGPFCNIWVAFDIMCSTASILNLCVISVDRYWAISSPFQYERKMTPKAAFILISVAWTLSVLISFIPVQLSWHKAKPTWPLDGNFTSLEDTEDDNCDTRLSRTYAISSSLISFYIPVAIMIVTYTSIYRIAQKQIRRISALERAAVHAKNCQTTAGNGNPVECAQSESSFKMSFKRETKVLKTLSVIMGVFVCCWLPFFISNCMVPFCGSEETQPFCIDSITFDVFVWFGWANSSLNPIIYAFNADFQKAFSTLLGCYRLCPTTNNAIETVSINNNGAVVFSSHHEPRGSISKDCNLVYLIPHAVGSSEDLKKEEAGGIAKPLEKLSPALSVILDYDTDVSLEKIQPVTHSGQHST

Row | SMILES | Ki (D(1A) dopamine receptor) | Ki (Dopamine receptor) | Ki (D(2) dopamine receptor) | Potency ratio [1]
1 | CCCN1CCc2cc(O)cc3c2[C@H]1Cc1ccc(O)c(O)c1-3 | 915 nM | 1.15 nM | 0.053 nM | 17300
2 | CCCN1CCc2cc(OC)cc3c2[C@H]1Cc1ccc(O)c(O)c1-3 | 1780 nM | 3.84 nM | 0.17 nM | 10500
3 | CN1CCc2cc(Br)cc3c2[C@H]1Cc1ccc(O)c(O)c1-3 | 106 nM |  | 17.7 nM | 6
4 | COc1cc2c3c(c1)-c1c(ccc(O)c1O)C[C@@H]3N(C)CC2 | < 10000 nM | 162 nM | 34.7 nM | > 300
5 | COc1cc2c3c(c1)-c1c(ccc(O)c1O)C[C@H]3N(C)CC2 | < 10000 nM | 16.4 nM | 1.12 nM | > 9000
6 | CN1CCc2cc(Cl)cc3c2[C@H]1Cc1ccc(O)c(O)c1-3 | 74.5 nM |  | 22.3 nM | 3.3
